In the library only some 1.6% were active in any assay of this set; here they are far more common.
C8 TRAIL sens: caspase-8 TRAIL sensitization; 1% of 360,000 active; inhibition (viability loss, TRAIL sensitization), % at 10 µM; NB7+C8 cells + TRAIL, ATPlite viability luminescence; AID 624354;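 active means compounds causing at least 50% loss of cell viability in the single-dose screen, relative to plate controls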
FLuc stim CS: affects firefly luciferase, flagging false hits in luciferase stimulation screens. 200,000 tested, under 10 active. activation factor at 10 µM. P08659. ATPlite luciferase biochemical, luminescence, 10 min; 0 = ATP-free wells, 1 = DMSO control. AID 1027;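 active means luciferase activation factor, scaled between plate controls, of at least 2 with compound at 10 µM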
Target sequence (P08659 whole entry, looked up): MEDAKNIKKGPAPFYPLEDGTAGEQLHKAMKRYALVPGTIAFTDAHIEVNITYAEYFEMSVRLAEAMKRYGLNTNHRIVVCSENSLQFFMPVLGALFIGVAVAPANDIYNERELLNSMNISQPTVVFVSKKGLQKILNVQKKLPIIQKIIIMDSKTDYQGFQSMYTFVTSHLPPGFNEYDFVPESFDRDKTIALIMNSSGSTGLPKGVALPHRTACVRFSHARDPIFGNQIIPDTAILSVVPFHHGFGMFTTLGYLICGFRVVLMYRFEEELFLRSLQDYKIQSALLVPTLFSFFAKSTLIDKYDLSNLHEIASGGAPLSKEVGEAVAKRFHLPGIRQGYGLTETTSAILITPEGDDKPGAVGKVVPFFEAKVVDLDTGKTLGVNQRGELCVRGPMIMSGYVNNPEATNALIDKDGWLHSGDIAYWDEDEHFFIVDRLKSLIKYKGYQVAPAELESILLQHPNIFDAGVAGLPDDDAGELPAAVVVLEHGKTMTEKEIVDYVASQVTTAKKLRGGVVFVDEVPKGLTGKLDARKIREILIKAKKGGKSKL
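assay system = Luciferase/luciferin detection reagent, cell-free biochemical luciferase assay | also added = ATP substrate | times = 10 min post-reagent at room temperature | measured by = luminescence from luciferase reaction | measure = luciferase activation, seen as luminescence increase over controls | benchmarks = low control with PBS replacing ATP, high control enzyme plus ATP without compound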
PPC-1+TRAIL kill: kills PPC-1 cancer cells in the presence of TRAIL. PPC-1 cells + TRAIL, ATPLite viability luminescence. 0.41% of 220,000 active. cell killing (% activity), % at 4 µM or 5 µM. AID 1443;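 active means cell killing above 50% in the first pass at 4 µM, then a duplicate retest at 5 µM averaging 50% or more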;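 further: plate controls were cells with TRAIL plus DMSO for no effect and medium-only wells lacking cells for full effect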
FLuc inhib CS: inhibits firefly luciferase, flagging false hits in luciferase inhibition screens | P08659 | ATPLite firefly luciferase biochemical luminescence, 10 min | inhibition, % at 10 µM | 1.5% of 200,000 active;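 active means inhibition above about 50% when tested at 10 µM, limit read from the data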
Numbers without * were called inactive; x = not tested or not shown.

SMILES	C8 TRAIL sens	FLuc stim CS	PPC-1+TRAIL kill	FLuc inhib CS
CC(C)c1ccc(/C=C/C2=NNC(=O)CC2)cc1	15	0.7	-3	26
CN(C)c1cccc(C(=O)Nc2cccc(S(=O)(=O)NC3=NCCC3)c2)c1	2	x	x	x
CCn1c(COc2cc(C)ccc2C(C)C)nnc1SCC(=O)Nc1nccs1	24	1	4	-3
O=C(NC(=S)Nc1ncccn1)c1ccc(Cl)cc1Cl	-1	0.4	7	64*
O=C(Nc1cccc([N+](=O)[O-])c1)N1CCCCCC1	-2	x	x	x
CCOc1c2ccoc2nc2c(OC)c(OC)ccc12	14	0.6	4	37
O=C(N/N=C/c1ccc(Br)cc1)c1ccc(Br)o1	33	0.4	16	58*
CCCN(CC(=O)Nc1ccccc1C)C(=O)COC(=O)c1cnc(C)cn1	-5	x	x	x
O=C(NC1CC1)c1cccc2c1C(=O)c1ccc(N3CCC(Cc4ccccc4)CC3)cc1S2(=O)=O	23	x	x	x
O=C(c1ccccc1)N1CCN(c2ncnc3c2cnn3-c2ccccc2)CC1	3	1.1	1	-10
O=C(/C=C/Nc1cccc([N+](=O)[O-])c1)c1cccs1	2	0.5	6	51*
Cc1ccc(/C=C/C(=O)c2ccc(C)cc2)cc1	1	0.5	18	54*
NC(=O)N/N=C/c1cn(-c2ccccc2)nc1-c1cccs1	39	0.3	44	70*
Cc1cc(C(=O)CSc2nncn2C)c(C)n1-c1ccccc1	40	0.3	24	69*
CNc1ncnc2c1ncn2-c1ccccc1	-7	x	x	x
COc1ccc2c(c1)CC/C(=C\Nc1ccc3c(c1)OCO3)C2=O	52*	0.3	13	68*
COC(=O)C1=C(C)N(Cc2ccccc2)C(=NCc2cccc(C(F)(F)F)c2)N[C@H]1c1cccc(C(F)(F)F)c1	94*	x	x	x
Cc1ccc(C(=O)/C=C/c2ccccc2)o1	19	0.3	19	72*
CCOC(=O)c1ccccc1NC(=O)/C=C/C(=O)O	-2	1	-2	0
COc1cc(C2c3cc4c(cc3CC3COC(=O)N32)OCO4)cc(OC)c1OC (configuration not stated)	20	x	x	x
O=C(Nc1ccc(Cl)c(Cl)c1)c1ccc(Cl)c(Cl)c1	-1	x	2	x
O=C(CCS(=O)(=O)c1ccc(Br)cc1)Nc1ccccn1	-1	1.1	66*	-7
CCN(CC)S(=O)(=O)c1ccc(/C=C/C(=O)OCC(=O)NCc2ccco2)cc1	-8	x	x	x
CCCCCc1cc(=O)oc2c(C(CCN3CCCCC3)c3cc(OC)c(OC)c(OC)c3)c(OC)cc(OC)c12 (configuration not stated)	67*	x	21	x
CCn1nc(C)c(/C=N/NC(=O)c2c[nH]c3ccccc23)c1C	17	0.4	14	59*
SMILES	C8 TRAIL sens	FLuc stim CS	PPC-1+TRAIL kill	FLuc inhib CS
COc1cccc(N(C(=O)CCl)C(C(=O)NCCc2ccccc2)c2cccs2)c1 (configuration not stated)	96*	1.1	35	-7
O=C(c1ccccc1)c1cnc(-c2ccccc2)s1	11	0.5	13	55*
Cc1cc(-c2nc3ccccc3[nH]2)ccc1N	44	0.3	40	72*
Cc1cccc(-c2nnc(-c3ccc(N)cc3)o2)c1	38	0.4	32	56*
COc1ccc(Nc2nc(N)nc(CCl)n2)cc1	92*	x	30	x
Cc1ccc(CNC(=O)CNS(=O)(=O)c2ccc3c(c2)C(C)(C)C(=O)N3C)cc1	5	x	x	x
C/C(=N\NC(=O)c1ccn(C)n1)c1cccc(NC(=O)c2ccc(C)s2)c1	58*	0.3	46	73*
C=CC[C@H](CC(=O)N(CCO)Cc1ccccc1)C(=O)N[C@H](COC(=O)[C@@H](CC=C)Cc1ccc(F)cc1)Cc1ccccc1	1	x	x	x
CCOc1ccc2nc(NC(=O)CN3CCOCC3)sc2c1	-4	0.4	-6	61*
O=C(COC(=O)C1CCC(=O)N1)Nc1cccc([N+](=O)[O-])c1 (configuration not stated)	0	x	x	x
CC(NC(=O)c1csc2ccccc12)C1CCCO1 (configuration not stated)	7	1	8	-4
NNC(=O)Cc1cccc2ccc(Cl)cc12	-11	x	x	x
N/C(=N\OC(=O)c1ccccc1)c1ccncc1	2	0.3	24	66*
COC(=O)C[C@@H]1CC[C@@H](NC(=O)Nc2cc(F)ccc2F)[C@@H](CO)O1	-8	x	x	x
Cc1nn2c(-c3ccc(F)cc3)ccnc2c1Br	-2	x	x	x
CC(=O)Nc1ccc(S(=O)(=O)N(C)c2ccccc2)cc1	3	1	-7	-3
